Screening data (PubChem BioAssay)
Hits are enriched below; roughly 4.3% of the tested compounds scored in any of these assays.
SR-BI uptake up: activators of SR-BI mediated DiI-HDL uptake, primary screen, ldlA[mSR-BI] CHO cells, DiI fluorescence; activation, % at 12.5 µM; 0.096% of 320,000 active; 3 h; 100 = double the neutral-control signal; AID 504775, 2011;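 active means mean replicate activation of at least 60% and every replicate at or above 60%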;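 further: 0% = median plate neutral-control signal and 100% = twice that signal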
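System: CHO ldlA[mSR-BI] cells / Medium: HEPES-buffered (25 mM, pH 7.4) F12 plus 0.5% BSA / Probe or stimulus: labelled HDL, 10 µg/mL / Doses: single compound concentration, delivered by pin transfer / Schedule: 3 h, 37 °C / Measured by: DiI fluorescence, bottom read / Measure: cell-associated DiI fluorescence as measure of HDL uptake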
AHR act: AHR activators, primary screen, cell-based, luminescence, luciferase reporter, human; Aryl hydrocarbon receptor (Homo sapiens), P35869; AHR-responsive luciferase reporter cells; activation, % at 5 µM; 2.5% of 320,000 active; AID 2796, 2010; in the data active means activation above about 47%;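 further: 0% = vehicle wells and 100% = reference agonist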
Hep lipid drop: inhibitors of hepatocyte lipid droplet formation, primary screen, imaging, high-throughput imaging, BODIPY stain | AML12 mouse hepatocytes, oleate lipid droplets | AID 1656, 2009 | 0.4% of 240,000 active | inhibition, % at 6.5 µM;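 active means lipid droplet intensity inhibited by at least 50%, with more than 500 cells counted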
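Assay system: AML12 mouse liver cells | Compound dosing: One dose, 6.5 µM compound | Read-out basis: Droplet intensity reduction, % inhibition | Measured by: Fluorescence imaging, 20x objective, two fields per well | Schedule: Overnight treatment with compound plus oleate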
Yeast superoxide: reduction of superoxide in aged yeast, primary screen, HTS | S. cerevisiae aged cells, superoxide DHE fluorescence; active compounds read low | superoxide response (% of plate mean), % at 10 µM | 0.18% of 330,000 active | AID 2690, 2010;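 active means superoxide response under a set limit, about three screen SD below normal, cut at about 65% in these data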;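 further: yeast aged for seven days with compound at 30 °C before DHE staining; 100% = average MFI of all compound-treated wells on the plate with controls excluded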
SMARCA2 activ: SMARCA2 (BRM) function activators, primary screen, cell-based, luminescence, high throughput; MG213 cells, MMTV-luciferase reporter, dexamethasone, overnight; activation, % at 9.1 µM; 1% of 370,000 active; in the data active means activation above about 7.8%;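 further: 0% = vehicle wells and 100% = reference activator wells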
SR-BI DiI inh: inhibitors of SR-BI mediated HDL lipid uptake, primary screen, ldlA[mSR-BI] cells, fluorescence, single point | Scavenger receptor class B member 1 (Mus musculus), Q61009 | ldlA[mSR-BI] CHO cells, DiI-HDL uptake fluorescence, 3 h | inhibition, % at 12.5 µM | 0.96% of 320,000 active | AID 488896, 2010;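 active means mean replicate inhibition of at least 70% and a set share of replicates each scoring 70 or more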;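 further: 0% = median of neutral control wells and 100% = median of positive control wells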
Target sequence (Q61009 whole entry, looked up): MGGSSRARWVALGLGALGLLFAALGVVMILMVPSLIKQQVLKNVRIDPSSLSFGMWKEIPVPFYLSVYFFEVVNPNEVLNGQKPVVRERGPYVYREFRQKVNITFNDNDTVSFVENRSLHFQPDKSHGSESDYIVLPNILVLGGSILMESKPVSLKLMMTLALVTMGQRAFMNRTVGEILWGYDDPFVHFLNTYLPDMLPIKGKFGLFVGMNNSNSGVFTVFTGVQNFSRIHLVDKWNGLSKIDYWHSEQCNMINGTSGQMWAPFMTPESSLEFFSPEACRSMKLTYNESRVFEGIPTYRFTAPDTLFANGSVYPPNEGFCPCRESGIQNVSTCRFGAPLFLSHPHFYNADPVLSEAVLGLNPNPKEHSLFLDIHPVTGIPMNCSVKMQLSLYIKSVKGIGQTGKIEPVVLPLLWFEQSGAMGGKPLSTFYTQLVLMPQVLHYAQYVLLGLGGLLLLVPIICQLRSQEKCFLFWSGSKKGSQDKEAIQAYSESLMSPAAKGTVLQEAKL
AHR act cf: AHR activators, confirmation, cell-based, luminescence, luciferase reporter, human. AID 2845, 2010. human cells, AHR-responsive luciferase reporter. activation, % at 9 µM. 87% of 2,300 active. shares compounds with AHR act; in the data active means activation above about 49%;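 further: HepG2 hepatoma cells carrying a DRE-driven firefly luciferase reporter; 0% = vehicle wells and 100% = reference agonist wells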
PXR act counter: human PXR activators, counter-screen for AHR activator project, cell-based, luciferase luminescence; shares compounds with AHR act; activation, % at 11.6 µM; cell-based PXR reporter; 88% of 2,300 active; in the data active means activation above about 11%;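 further: human hepatoma DPX-2 cells expressing full-length human PXR; 0% = DMSO and 100% = reference agonist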
* = called active by the depositor; / = no result shown.

SMILES	SR-BI uptake up	AHR act	Hep lipid drop	Yeast superoxide	SMARCA2 activ	SR-BI DiI inh	AHR act cf	PXR act counter
CC(C)C(=O)Nc1ccc(Cl)cc1-c1nc2ccccc2[nH]c1=O	7.6	79.4*	-16.5	94.8	-4.3	-7.6	75.6*	12.1*
COc1ccc(CCNc2nc(-c3ccc(O)cc3)cs2)cc1OC	-44.2	39.0	-4.5	108.4	-0.2	44.2	/	/
Cc1ccnc2ccc(-c3nc4ccccc4o3)cc12	-38.5	86.6*	/	95.7	7.4	38.5	183.0*	54.1*
O=C(NCc1cccnc1)c1ccc(-c2ccccc2[N+](=O)[O-])o1	28.8	86.6*	-14.2	94.2	-1.5	-28.8	94.7*	39.4*
CC(C)c1[nH]nc2c1C(c1cccc(C(F)(F)F)c1)NC2=O (stereo unspecified)	/	/	/	/	-3.1	/	/	/
C#CCNC(=O)C[C@@H]1C[C@]2(C(=O)OCC)CCC3=C2N(CCC3)C1=O	/	/	/	/	-0.9	/	/	/
Cc1ccccc1C(=O)N[C@H](C(=O)N1CCC[C@H]1C(=O)NC1CCCC1)c1ccccc1	/	/	/	/	-2.4	/	/	/
Nc1nnc(-c2ccccc2F)s1	1.4	6.3	-0.2	112.0	1.4	-1.4	/	/
Brc1ccc(-c2noc(-c3ccccn3)n2)o1	1.5	101.4*	29.0	104.7	3.4	-1.5	71.2*	25.0*
C[C@@H](CO)N(Cc1cn(Cc2ccccc2)nn1)S(=O)(=O)c1ccc(F)cc1Br	/	/	/	/	-5.4	/	/	/
CCN(CC)C(=O)CC[C@@H]1CC[C@]2(CCCN(Cc3cccs3)C2)O1	/	/	/	/	-3.3	/	/	/
Cc1cc(C(=O)Nc2ccc(F)cc2F)on1	9.0	-4.5	0.8	134.9	-3.4	-9.0	/	/
C/C(=N\NC(=O)c1c[nH]c2ccccc12)c1ccc(C)s1	-4.2	91.7*	-12.8	106.6	1.3	4.2	125.7*	59.4*
CCOC(=O)c1ccc(-n2cnc(-c3ccc([N+](=O)[O-])cc3)c2)cc1	/	/	/	/	3.6	/	/	/
CN(CCCOC(=O)c1occ2ccccc12)C1CN(Cc2cn(Cc3ccccc3Cl)nn2)S(=O)(=O)C1 (stereo unspecified)	/	/	/	/	0.5	/	/	/
Cc1ccc([N+](=O)[O-])cc1NC(=O)c1ccc2c(c1)OCO2	3.7	115.2*	6.6	99.4	0.4	-3.7	99.7*	25.4*
NNC(=O)c1ccccc1-n1cccc1	38.5	120.8*	16.8	104.4	-1.9	-38.5	5.2	9.7
O=C(CN1CCCC1)Nc1nnc(-c2cccs2)s1	2.8	125.9*	8.7	101.0	-0.3	-2.8	124.6*	16.0*
CCOc1ccccc1NC(=O)c1ccc2nccnc2c1	-37.9	82.8*	/	98.8	-0.8	37.9	108.7*	/
O=C(Nc1ccc(Cl)cc1)c1csc(Cc2ccccc2)n1	19.7	85.2*	-7.8	102.2	-2.9	-19.8	15.6	5.7
COc1ccccc1N1CCN(C(=O)c2cc3c(C)nn(-c4ccccc4)c3s2)CC1	/	/	/	/	-5.3	/	/	/
Cc1n[nH]c(C)c1S(=O)(=O)NCCc1cccc(F)c1	/	/	/	/	-3.6	/	/	/
CC(C)[C@H]1COc2c3ccccc3nn21	/	/	/	/	-2.6	/	/	/
COc1ccc2nc(/N=C\N(C)C)sc2c1	41.3	36.1	/	95.5	0.8	-41.3	/	/
CC(C)NC(=O)N[C@H]1C[C@@H]2O[C@@H](CO)CC[C@@H]2O[C@@H]1CCc1ccc(-c2ccccc2F)cc1	/	/	/	/	-3.1	/	/	/
SMILES	SR-BI uptake up	AHR act	Hep lipid drop	Yeast superoxide	SMARCA2 activ	SR-BI DiI inh	AHR act cf	PXR act counter
CN(C)[C@@H]1CCN(c2cccc3c2S(=O)(=O)N(C2CC2)CCCO3)C1	/	/	/	/	-1.3	/	/	/
CCCCOCCCNC(=O)C[C@@H]1C(=O)N(CCc2ccc(Cl)cc2)C2=CCCC[C@]21C(=O)OCC	/	/	/	/	-2.4	/	/	/
COc1ccccc1-c1nnc(NC(=O)C(C)C)s1	/	84.3*	/	117.2	2.1	/	123.5*	16.2*
C[n+]1c2n(c3ccccc31)N=C(c1ccccc1)CS2	1.3	69.1*	-29.7	90.0	-6.0	-1.3	52.1*	32.1*
COc1ccc(CCNc2nc(-c3cccnc3)cs2)cc1OC	-3.2	2.2	/	109.5	-2.3	3.2	/	/
C/C(=N\NC(=O)c1cccc(N/N=C(\C)c2ccc([N+](=O)[O-])cc2)c1)c1ccc([N+](=O)[O-])cc1	/	4.8	0.2	101.6	-2.9	/	/	/
CC/C(=N\NC(=O)c1c[nH]c2ccccc12)c1cccs1	-2.1	83.0*	-5.4	91.5	2.9	2.1	151.4*	54.8*
CCc1ccc(NC(=O)c2sccc2-n2cccc2)cc1	-65.8	102.4*	-2.4	93.2	2.5	65.8	141.1*	41.2*
Cc1ccc(NC(=O)c2cccc3c2-c2ccccc2C3=O)c(C)c1	/	/	/	/	-3.8	/	/	/
COc1ccc(NC(=O)Nc2nnc(-c3cccs3)s2)cc1	/	89.8*	0.9	102.6	1.0	/	101.6*	36.9*
Cc1ccc(NCC(=O)N/N=C/c2c[nH]c3ccccc23)cc1	0.7	157.7*	30.7	96.9	-4.3	-0.7	111.0*	19.0*
COc1cc(NC(=O)c2ccccc2)c(OC)cc1NC(C)=O	-13.9	85.7*	9.2	93.4	-4.7	13.9	113.1*	10.8*
COc1ccc(Nc2nccc(-c3ccc(C#N)cc3)n2)cc1	-37.0	80.3*	-14.2	97.5	-3.5	37.0	54.2*	16.0*
C[C@@H]1ON(C)[C@H]2C[C@H]3c4cc(N5CCN(C)CC5)ccc4CCN3C[C@@H]12	/	/	/	/	3.2	/	/	/
CN1CCN(c2ccc(NC(=O)c3cccs3)cc2)CC1	-10.0	6.5	8.3	104.8	4.0	10.0	/	/
Cc1ccccc1/C=C1\Oc2ccccc2C1=O	-3.8	98.8*	/	117.2	-1.7	3.8	92.3*	98.0*
COc1ccc(/C=N/N=C2/NC(=O)C(CC(=O)O)S2)cc1OS(=O)(=O)c1ccccc1 (stereo unspecified)	7.8	-0.3	-0.3	98.5	1.8	-7.8	/	/
COC(=O)[C@]12C[C@H](CC(=O)N3CCN(C(=O)C4CC4)CC3)C(=O)N(CCc3ccc(OC)c(OC)c3)C1=C[C@H](C(C)(C)C)O[C@@H]2C	/	/	/	/	-2.9	/	/	/
Cc1ccnc(Nc2nc(-c3ccccc3)cs2)c1	-30.1	163.2*	-2.5	101.2	3.6	30.1	88.7*	47.6*
O=C(NCC1OCCc2ccccc21)c1ccco1 (stereo unspecified)	1.3	86.1*	18.7	103.7	0.6	-1.3	129.2*	14.2*
